This note sets out measurements from ChEMBL document CHEMBL1132870, “Solid-phase parallel synthesis of azarene pyrrolidinones as factor Xa inhibitors” (Bioorg Med Chem Lett, 2000).

Structures are written as SMILES.

The first experiment deals with T1, Coagulation factor X (Oryctolagus cuniculus) (UniProt O19045).
T1 sequence (whole entry): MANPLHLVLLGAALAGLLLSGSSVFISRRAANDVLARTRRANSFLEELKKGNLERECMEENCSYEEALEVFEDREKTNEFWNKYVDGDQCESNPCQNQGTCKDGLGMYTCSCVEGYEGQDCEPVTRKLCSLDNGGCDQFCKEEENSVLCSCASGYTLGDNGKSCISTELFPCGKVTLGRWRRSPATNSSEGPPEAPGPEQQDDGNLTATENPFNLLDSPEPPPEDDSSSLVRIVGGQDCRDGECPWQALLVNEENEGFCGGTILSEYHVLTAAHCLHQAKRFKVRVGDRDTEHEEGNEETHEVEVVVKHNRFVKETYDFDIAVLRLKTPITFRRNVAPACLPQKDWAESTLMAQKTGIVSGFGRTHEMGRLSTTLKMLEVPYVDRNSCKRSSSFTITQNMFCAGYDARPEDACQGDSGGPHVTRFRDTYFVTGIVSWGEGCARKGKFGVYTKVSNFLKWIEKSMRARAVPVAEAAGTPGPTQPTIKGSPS
The experiment can be described thus: Compound was tested for its inhibitory activity against Coagulation factor X at a concentration of 0.2 uM.
`O=C1[C@@H](NS(=O)(=O)c2cc3c(Cl)nccc3s2)CCN1Cc1cc2cc[nH]cc-2n1` returned an inhibition of 52%.

Another experiment addresses T1, Coagulation factor X (Oryctolagus cuniculus). The experiment can be described thus: Compound was tested for its inhibitory activity against Coagulation factor X at a concentration of 0.3 uM.
Take `O=C1[C@@H](NS(=O)(=O)c2ccc(-c3ccc(Cl)s3)s2)CCN1Cc1cc2cc[nH]cc-2n1`: the inhibition is 53%.

Consider `O=C1[C@@H](NS(=O)(=O)c2cc3ncccc3s2)CCN1Cc1cc2[nH]cccc-2n1`, for which the inhibition came to 58%.

For the next experiment the target is unchanged. Nature of the experiment: Compound was tested for its inhibitory activity against Coagulation factor X at a concentration of 0.4 uM.
As to `O=C1[C@@H](NS(=O)(=O)c2cc3nc(Cl)ccc3s2)CCN1CCNc1ccncc1`, the inhibition was 50%.

A further experiment shares this target. Nature of the experiment: Compound was tested for its inhibitory activity against Coagulation factor X at a concentration of 0.5 uM.
`O=C1[C@@H](NS(=O)(=O)c2cc3ccnc(Cl)c3s2)CCN1Cc1cc2cc[nH]cc-2n1` came in with an inhibition of 48%.

The compound `Cc1c(S(=O)(=O)N[C@H]2CCN(CCNc3ccncc3)C2=O)sc2cc(Cl)ccc12` yielded an inhibition of 47%.

For `O=C1[C@@H](NS(=O)(=O)c2cc3c(Cl)nccc3s2)CCN1Cc1cc2[nH]cccc-2n1`, the inhibition came out at 50%.

As to `O=C1[C@@H](NS(=O)(=O)c2cc3ccc(Cl)cc3s2)CCN1Cc1cc2c[nH]ccc-2n1`, the inhibition came out at 53%.

On to `O=C1[C@@H](NS(=O)(=O)c2cc3nc(Cl)ccc3s2)CCN1Cc1cc2[nH]cccc-2n1`, for which the inhibition was 48%.

As for `O=C1[C@@H](NS(=O)(=O)c2cc3ccc(Cl)cc3s2)CCN1Cc1cc2[nH]cccc-2n1`, the inhibition was 64%.

Take `O=C1[C@@H](NS(=O)(=O)c2cc3cccnc3s2)CCN1Cc1cc2cc[nH]cc-2n1`: the inhibition was determined as 43%.

For another experiment the target is unchanged. The experiment can be described thus: Compound was tested for its inhibitory activity against Coagulation factor X at a concentration of 0.7 uM.
Consider `O=C1[C@@H](NS(=O)(=O)c2cc3ncccc3s2)CCN1CCNc1ccncc1`, for which the inhibition stood at 50%.

Another experiment shares this target. Nature of the experiment: Compound was tested for its inhibitory activity against Coagulation factor X at a concentration of 0.1 uM.
In the case of `O=C1[C@@H](NS(=O)(=O)c2cc3ccc(Cl)cc3s2)CCN1Cc1cc2cc[nH]cc-2n1`, the inhibition is 50%.

`O=C1[C@@H](NS(=O)(=O)c2cc3ccc(Cl)nc3s2)CCN1CCNc1ccncc1` registered an inhibition of 53%.

Turning to `O=C1[C@@H](NS(=O)(=O)c2ccc(-c3ccc(Cl)s3)s2)CCN1CCNc1ccncc1`, the inhibition stood at 77%.

For the compound `O=C1[C@@H](NS(=O)(=O)c2cc3ncccc3s2)CCN1Cc1cc2cc[nH]cc-2n1`, the inhibition was found to be 52%.

As for `O=C1[C@@H](NS(=O)(=O)c2cc3ccc(Cl)cc3s2)CCN1CCNc1ccncc1`, the inhibition was determined as 57%.

The compound `O=C1[C@@H](NS(=O)(=O)c2ccc(-c3ccc(Cl)s3)s2)CCN1Cc1cc2c[nH]ccc-2n1` had an inhibition of 62%.

Another experiment has the same target. The experiment can be described thus: Inhibitory activity against coagulation factor X at a concentration of 1 uM. A digest of the protocol: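 Triplicate screen. DMSO stocks were diluted to 1 µM final inhibitor in 0.05 M Tris, 0.15 M NaCl, 0.1% PEG-8000, pH 7.5. Incubated 30 min at rt with 1 nM fXa, then 200 µM Spectrozyme chromogenic substrate added. Initial rates read at 405 nm over 5 min in kinetic mode; % inhibition reported.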
Turning to `O=C1[C@@H](NS(=O)(=O)c2cc3cccnc3s2)CCN1Cc1cc2[nH]cccc-2n1`, the inhibition was 44%.

Regarding `O=C1[C@@H](NS(=O)(=O)c2ccc(-c3ccncc3)s2)CCN1Cc1cc2cc[nH]cc-2n1`, the inhibition came to 50%.

As to `O=C1[C@@H](NS(=O)(=O)c2ccc(-c3ccon3)s2)CCN1Cc1cc2c[nH]ccc-2n1`, the inhibition was determined as 17%.

For the compound `O=C1[C@@H](NS(=O)(=O)c2cc3c(Cl)nccc3s2)CCN1Cc1cc2c[nH]ccc-2n1`, the inhibition turned out to be 35%.

`O=C1[C@@H](NS(=O)(=O)c2ccc(-c3ccncc3)s2)CCN1Cc1cc2c[nH]ccc-2n1` returned an inhibition of 21%.

The compound `CC(C)(C)c1ccc(S(=O)(=O)N[C@H]2CCN(Cc3cc4c[nH]ccc-4n3)C2=O)cc1` came in with an inhibition of 14%.

Compound `O=C1[C@@H](NS(=O)(=O)c2cc3nc(Cl)ccc3s2)CCN1Cc1cc2c[nH]ccc-2n1` registered an inhibition of 58%.

The compound `O=C1[C@@H](NS(=O)(=O)c2ccc(-c3ccccn3)s2)CCN1Cc1cc2c[nH]ccc-2n1` yielded an inhibition of 11%.

In turn, `O=C1[C@@H](NS(=O)(=O)c2nc3cc(Cl)ccc3[nH]2)CCN1Cc1cc2cc[nH]cc-2n1` yielded an inhibition of 21%.

In turn, `O=C1[C@@H](NS(=O)(=O)c2nc3cc(Cl)ccc3[nH]2)CCN1Cc1cc2c[nH]ccc-2n1` gave an inhibition of 31%.

With `O=C1[C@@H](NS(=O)(=O)c2ccc(-c3ccccn3)s2)CCN1Cc1cc2[nH]cccc-2n1`, the inhibition worked out at 8%.

Compound `O=C1[C@@H](NS(=O)(=O)c2ccc(-c3ccon3)s2)CCN1Cc1cc2[nH]cccc-2n1` registered an inhibition of 31%.

`CC(C)(C)c1ccc(S(=O)(=O)N[C@H]2CCN(Cc3cc4cc[nH]cc-4n3)C2=O)cc1` came in with an inhibition of 57%.

Compound `O=C1[C@@H](NS(=O)(=O)c2nc3cc(Cl)ccc3[nH]2)CCN1CCNc1ccncc1` yielded an inhibition of 29%.

The compound `O=C1[C@@H](NS(=O)(=O)c2cc3cccnc3s2)CCN1Cc1cc2c[nH]ccc-2n1` came in with an inhibition of 18%.

In turn, `O=C1[C@@H](NS(=O)(=O)c2cc3ccc(Cl)nc3s2)CCN1Cc1cc2cc[nH]cc-2n1` came in with an inhibition of 50%.

Turning to `O=C1[C@@H](NS(=O)(=O)c2ccc(-c3ccncc3)s2)CCN1Cc1cc2[nH]cccc-2n1`, the inhibition stood at 35%.

The compound `CC(C)(C)c1ccc(S(=O)(=O)N[C@H]2CCN(CCNc3ccncc3)C2=O)cc1` showed an inhibition of 14%.

Consider `CC(C)(C)c1ccc(S(=O)(=O)N[C@H]2CCN(Cc3cc4[nH]cccc-4n3)C2=O)cc1`, for which the inhibition is 22%.

`O=C1[C@@H](NS(=O)(=O)c2cc3ccnc(Cl)c3s2)CCN1CCNc1ccncc1`: the inhibition came to 23%.

The compound `O=C1[C@@H](NS(=O)(=O)c2ccc(-c3ccon3)s2)CCN1CCNc1ccncc1` gave an inhibition of 22%.

The compound `O=C1[C@@H](NS(=O)(=O)c2nc3cc(Cl)ccc3[nH]2)CCN1Cc1cc2[nH]cccc-2n1` gave an inhibition of 14%.

Regarding `O=C1[C@@H](NS(=O)(=O)c2cc3ccnc(Cl)c3s2)CCN1Cc1cc2c[nH]ccc-2n1`, the inhibition stood at 25%.

In the case of `O=C1[C@@H](NS(=O)(=O)c2cc3ncccc3s2)CCN1Cc1cc2c[nH]ccc-2n1`, the inhibition came to 61%.

Turning to `O=C1[C@@H](NS(=O)(=O)c2ccc(-c3ccon3)s2)CCN1Cc1cc2cc[nH]cc-2n1`, the inhibition was 49%.

Regarding `O=C1[C@@H](NS(=O)(=O)c2cc3ccnc(Cl)c3s2)CCN1Cc1cc2[nH]cccc-2n1`, the inhibition is 45%.

Compound `Cc1c(S(=O)(=O)N[C@H]2CCN(Cc3cc4[nH]cccc-4n3)C2=O)sc2ccc(Cl)cc12` came in with an inhibition of 40%.

`O=C1[C@@H](NS(=O)(=O)c2ccc(-c3ccccn3)s2)CCN1CCNc1ccncc1` showed an inhibition of 18%.

Compound `O=C1[C@@H](NS(=O)(=O)c2ccc(-c3ccccn3)s2)CCN1Cc1cc2cc[nH]cc-2n1` showed an inhibition of 17%.

The compound `Cc1c(S(=O)(=O)N[C@H]2CCN(Cc3cc4c[nH]ccc-4n3)C2=O)sc2ccc(Cl)cc12` came in with an inhibition of 37%.

On to `O=C1[C@@H](NS(=O)(=O)c2ccc(-c3ccncc3)s2)CCN1CCNc1ccncc1`, for which the inhibition was found to be 41%.

In turn, `O=C1[C@@H](NS(=O)(=O)c2cc3cccnc3s2)CCN1CCNc1ccncc1` registered an inhibition of 23%.

Turning to `O=C1[C@@H](NS(=O)(=O)c2cc3ccc(Cl)nc3s2)CCN1Cc1cc2[nH]cccc-2n1`, the inhibition was found to be 23%.

As for `O=C1[C@@H](NS(=O)(=O)c2cc3ccc(Cl)nc3s2)CCN1Cc1cc2c[nH]ccc-2n1`, the inhibition came out at 51%.

Turning to `O=C1[C@@H](NS(=O)(=O)c2cc3c(Cl)nccc3s2)CCN1CCNc1ccncc1`, the inhibition worked out at 39%.

For the compound `O=C1[C@@H](NS(=O)(=O)c2ccc(-c3ccc(Cl)s3)s2)CCN1Cc1cc2[nH]cccc-2n1`, the inhibition was 42%.
